Data: ChEMBL document CHEMBL1212693, “Dorsomorphin inhibits BMP signals required for embryogenesis and iron metabolism” (Nat Chem Biol, 2008)
Calls of active or inactive are those of the source. The calls are words filed in the database; no cut-off is given here.

How the values were obtained:
[1] = (§1) Inhibition of BMPR1-mediated Smad-8 phosphorylation in BMP4-stimulated mouse PASMC treated 30 mins before BMP4 challenge measured after 30 mins by immunoblot analysis
Procedure, shortened: (§2)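 Mouse PASMCs were held 24 h in RPMI with 0.5% FCS. They were preincubated 30 min with test agent, noggin or vehicle, then exposed to recombinant BMP4 for 30 min. SDS lysates were immunoblotted for phospho-SMAD1/5/8 and bands quantified by phosphorimager. Dose-dependence was fitted as a Hill plot.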

[2] = species: Mus musculus; assay: as §1; procedure, shortened: as §2
[3] = species: Danio rerio; assay: Inhibition of AMPK in zebrafish assessed as embryonic axis dorsalization at 10 uM treated at 3 hrs post-fertilization measured at 48 hrs; design: scale not given: the % may be the effect or the level left
[4] = species: Danio rerio; assay: Inhibition of BMPR1 in zebrafish assessed as severity of embryonic axis dorsalization at 5 uM treated at 3 hrs post-fertilization measured at 48 hrs; design: scale not given: the % may be the effect or the level left
[5] = species: Danio rerio; assay: Inhibition of BMPR1 in zebrafish assessed as severity of embryonic axis dorsalization at 10 uM treated continuously from 6 hrs post-fertilization measured at 48 hrs; design: scale not given: the % may be the effect or the level left
[6] = species: Danio rerio; assay: Inhibition of BMPR1 in zebrafish assessed as penetrance of mild embryonic axis dorsalization at 10 uM treated continuously from 2 hrs post-fertilization measured after 48 hrs; design: scale not given: the % may be the effect or the level left
Procedure, shortened: (§3)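 Compound added at the stated times and concentrations. Gross morphology scored visually at up to 48 h.p.f. for dorsalization of the embryonic axis.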

[7] = test system: C2C12; assay: Inhibition of BMPR1-mediated osteoblast differentiation in BMP4-stimulated mouse C2C12 cells assessed as decrease in alkaline phosphatase level at 4 uM by spectrophotometry; type: cell-based
Procedure, shortened: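 C2C12 cells were seeded at 2,000 per well in DMEM with 2% FBS and treated in quadruplicate with BMP4 or BMP6 plus compound or vehicle. After 5 d, cells were lysed in TBS with 1% Triton X-100. Lysates were incubated 1 h with p-nitrophenylphosphate and alkaline phosphatase was read as absorbance at 405 nm. Cell count was measured by CyQuant in parallel wells.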

[8] = species: Danio rerio; assay: Inhibition of BMPR1 in zebrafish assessed as severity of embryonic axis dorsalization at 1 uM treated at 3 hrs post-fertilization measured at 48 hrs; design: scale not given: the % may be the effect or the level left
[9] = species: Mus musculus; assay: Inhibition of BMPR1-mediated Smad-8 phosphorylation in BMP4-stimulated mouse PASMC at 100 to 200 ng/ml treated 30 mins before BMP4 challenge measured after 30 mins by immunoblot analysis; procedure, shortened: as §2
[10] = test system: Danio rerio; assay: Inhibition of iron-dextran conjugate-induced Smad-8 phosphorylation in zebrafish at 23 ug/g, iv after 1 hr relative to control; type: functional
[11] = species: Mus musculus; assay: Inhibition of BMPR1-mediated Smad-1 phosphorylation in BMP2-stimulated mouse PASMC at 4 uM treated 30 mins before BMP2 challenge measured after 30 mins by immunoblot analysis
Procedure, shortened: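 PASMCs (wild-type or BMPR-II–deficient) were kept 24 h in RPMI with 0.5% FCS, preincubated 30 min with compound or vehicle, then stimulated 30 min with recombinant BMP (10 ng ml−1). Extracts in SDS-lysis buffer were immunoblotted for phospho-SMAD1/5/8, with total SMAD1 and α-tubulin as loading controls. Bands were quantitated by phosphorimager.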

[12] = species: Danio rerio; assay: Inhibition of BMPR1 in zebrafish assessed as penetrance of moderate embryonic axis dorsalization at 10 uM treated continuously from 8 hrs post-fertilization measured at 48 hrs; design: scale not given: the % may be the effect or the level left
[13] = species: Danio rerio; assay: Inhibition of BMPR1 in zebrafish assessed as severity of embryonic axis dorsalization at 10 uM treated continuously from 10 hrs post-fertilization measured at 48 hrs; design: scale not given: the % may be the effect or the level left
[14] = species: Danio rerio; assay: Inhibition of BMPR1 in zebrafish assessed as penetrance of normal embryonic axis dorsalization at 10 uM treated at 4 to 8 hrs post-fertilization measured at 48 hrs; design: scale not given: the % may be the effect or the level left
[15] = test system: Danio rerio; assay: Inhibition of iron-dextran conjugate-induced Smad-5 phosphorylation in zebrafish at 23 ug/g, iv after 1 hr relative to control; type: functional
[16] = species: Danio rerio; assay: Inhibition of BMPR1 in zebrafish assessed as penetrance of moderate embryonic axis dorsalization at 5 uM treated at 3 hrs post-fertilization measured at 48 hrs; design: scale not given: the % may be the effect or the level left
[17] = species: Danio rerio; assay: Inhibition of BMPR1 in zebrafish assessed as penetrance of normal embryonic axis dorsalization at 10 uM treated continuously from 8 hrs post-fertilization measured at 48 hrs; design: scale not given: the % may be the effect or the level left
[18] = species: Danio rerio; assay: Inhibition of BMPR1 in zebrafish assessed as penetrance of moderate embryonic axis dorsalization at 10 uM treated continuously from 2 hrs post-fertilization measured after 48 hrs; design: scale not given: the % may be the effect or the level left; procedure, shortened: as §3
[19] = species: Mus musculus; assay: Inhibition of ALK2-mediated Smad-8 phosphorylation in BMPR2 deficient mouse PASMC at 10 uM by immunoblot analysis
Procedure, shortened: (§4)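 BMPR-II–deficient mouse PASMCs (RPMI, 10% FBS) transiently transfected with constitutively active ALK2, ALK3 or ALK6 cDNA, or plasmid-only control. Incubated with or without compound (10 µM). Extracts lysed in SDS buffer, run on SDS-PAGE and immunoblotted for phospho-SMAD1/5/8; quantitated by phosphorimager.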

[20] = species: Mus musculus; assay: Inhibition of BMPR1-mediated Smad-1 phosphorylation in BMP4-stimulated mouse PASMC at 100 to 200 ng/ml treated 30 mins before BMP4 challenge measured after 30 mins by immunoblot analysis
Procedure, shortened: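 Mouse PASMCs were serum-reduced 24 h in 0.5% FCS RPMI, pretreated 30 min with noggin or vehicle, then given BMP4 for 30 min. Lysates in SDS buffer were immunoblotted for phospho-SMAD1/5/8 and phospho-MAPK p38, and signals were quantitated by phosphorimager.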

[21] = species: Mus musculus; assay: Inhibition of BMPR1-mediated Smad-5 phosphorylation in BMP2-stimulated mouse PASMC at 4 uM treated 30 mins before BMP2 challenge measured after 30 mins by immunoblot analysis
Procedure, shortened: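 Wild-type mouse PASMCs were kept in RPMI with 0.5% FCS for 24 h. They were preincubated with compound or vehicle for 30 min, then stimulated for 30 min with recombinant BMP2, BMP4, BMP6 or BMP7 at 10 ng ml−1. Lysates in SDS buffer were immunoblotted with anti-phospho-SMAD1/5/8. Total SMAD1 and α-tubulin served as loading controls, and bands were quantified by phosphorimager.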

[22] = species: Danio rerio; assay: Inhibition of BMPR1 in zebrafish assessed as penetrance of moderate embryonic axis dorsalization at 10 uM treated at 3 hrs post-fertilization measured at 48 hrs; design: scale not given: the % may be the effect or the level left; procedure, shortened: as §3
[23] = species: Danio rerio; assay: Inhibition of BMPR1 in zebrafish assessed as increase in myod expression at 10 uM treated at 12 hrs post-fertilization measured at 48 hrs
[24] = species: Mus musculus; assay: Inhibition of ALK3-mediated Smad-5 phosphorylation in BMPR2 deficient mouse PASMC at 10 uM by immunoblot analysis; procedure, shortened: as §4
[25] = species: Danio rerio; assay: Inhibition of BMPR1 in zebrafish assessed as penetrance of mild embryonic axis dorsalization at 10 uM treated continuously from 6 hrs post-fertilization measured at 48 hrs; design: scale not given: the % may be the effect or the level left; procedure, shortened: as §3
[26] = species: Danio rerio; assay: Inhibition of BMPR1 in zebrafish assessed as penetrance of mild embryonic axis dorsalization at 0.5 uM treated at 3 hrs post-fertilization measured at 48 hrs; design: scale not given: the % may be the effect or the level left; procedure, shortened: as §3
[27] = species: Danio rerio; assay: Inhibition of BMPR1 in zebrafish assessed as penetrance of normal embryonic axis dorsalization at 10 uM treated at 6 to 8 hrs post-fertilization measured at 48 hrs; design: scale not given: the % may be the effect or the level left
[28] = species: Mus musculus; assay: Inhibition of ALK2-mediated Smad-5 phosphorylation in BMPR2 deficient mouse PASMC at 10 uM by immunoblot analysis; procedure, shortened: as §4

With `c1cc(-c2cnn3cc(-c4ccc(OCCN5CCCCC5)cc4)cnc23)ccn1` [DORSOMORPHIN] the IC50 [1] was 470 nM, the inhibition [2] was “Dose-dependent effect” and the Activity [3] was 100%. For the same compound, the Activity [4] was 19%, the Activity [5] was 0% and the Activity [6] was 0%. The inhibition [7] was “Active”, the Activity [8] was 0% and the inhibition [9] was “Active”. The “fold change (FC)” value [10] was 3, the inhibition [11] was “Active” and the Activity [12] was 0%. For the same compound, the Activity [13] was 0%, the Activity [14] was 0% and the “fold change (FC)” value [15] was 3. It also gave an Activity [16] of 0%, an Activity [17] of 15% and an Activity [18] of 0%. The inhibition [19] was “Active”, the inhibition [20] was “Active” and the inhibition [21] was “Active”. The Activity [22] was 98%, the Activity [23] was “Active” and the inhibition [24] was “Active”. It also gave an Activity [25] of 22%, an Activity [26] of 0% and an Activity [27] of 0%. For the same compound, the inhibition [28] was “Active”.
